Measurements published in ChEMBL document CHEMBL4513216, “Probing the Open Global Health Chemical Diversity Library for Multistage-Active Starting Points for Next-Generation Antimalarials” (ACS Infect Dis, 2020).

experiment: Toxicity liver stage against HepG2, at 10uM; type: cell-based; parameters: test concentration 10 uM, cell line HepG2-A16-CD81EGFP; details: human, HepG2-A16-CD81EGFP cells; read-out: INHIBITION
Method in brief: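 Uninfected HepG2-A16-CD81EGFP cells, 3 × 10^3 per well, 1536-well, plated on prespotted compound at 10 μM final, parasite-free screening media added to match infected plates; puromycin 10 μM positive, DMSO 0.5% negative; run in parallel with 48 h PbLuc assay at 37 °C, 5% CO2; viability by CellTiter-Glo luminescence, normalized to controls.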

| Structure (SMILES) | cytotoxicity at 10 µM |
| --- | --- |
| COc1ccc(Cl)cc1NCC(=O)N(Cc1ccncc1)C1CC1 | 13.7% |
| COCC(Nc1ncnc2sc(C(=O)O)c(C)c12)c1ccnn1C (configuration not stated) | -18.7% |
| COc1ccc(-c2nnc(SC(C)C(=O)NC3CCCC3)[nH]2)c(OC)c1 (configuration not stated) | 36.4% |
| Cc1ccoc1C(=O)NC1CCN(Cc2ccccc2C#N)CC1 | -3.51% |
| CN(C)C(=O)CN1CCOCC2(CCN(c3ncc(F)cn3)CC2)C1 | 0.419% |
| O=C(Cc1csc(-c2cccc(Cl)c2)n1)NCc1cccc(C(=O)O)c1 | -0.0616% |
| CCOCC(=O)N1CCC(c2nccn2Cc2cscn2)CC1 | -5.58% |
| CC(C)N1CCCn2nc(C(=O)NCCc3c[nH]cn3)cc2C1 | 14.2% |
| Cc1ccc(S(=O)(=O)N2CCN(CCC#N)CC2)s1 | -10.8% |
| Cn1c(N2CCOCC2)nc2cc(C(=O)NCC(F)(F)F)ccc21 | 1.85% |
| Cc1ccc(-n2nnc(C(=O)NC(C)C)c2C2CC2)cc1 | -3.37% |
| Cc1cc(C(=O)NCC(F)(F)F)c2c(C3CCCN3)noc2n1 (configuration not stated) | 6% |
| CN(Cc1cn2c(n1)CN(Cc1ccsc1)CC2)Cc1ccco1 | -78.5% |
| Cc1ccc2c(CC(=O)N3C[C@@H](O)[C@H](N(C)C)C3)coc2c1 | 10.4% |
| O=C(COCC(=O)N(c1ccccc1)c1ccccc1)N1CCOCC1 | 1.64% |
| CCN(CC1CN(CCc2ccccn2)CCO1)c1cccnn1 (configuration not stated) | -6% |
| CNC(=O)[C@@H]1[C@H]2CN(Cc3ccoc3)CCN2C[C@H]1c1ccccc1 | 4.06% |
| Cc1nc(C2CCCN2CCCS(=O)(=O)N(C)C)no1 (configuration not stated) | -4.69% |
| CS(=O)(=O)NCCCNc1ccc(C(F)(F)F)cc1C#N | -2.18% |
| O=C(NCc1nc2cc(F)ccc2[nH]1)c1ccc[nH]1 | 11.9% |
| COc1ccc(-n2cc3[nH][nH]c(=O)n3c2=O)cc1 | 10.3% |

| Structure (SMILES) | cytotoxicity at 10 µM |
| --- | --- |
| OC1CN(c2nc3c(C(F)(F)F)cccc3s2)C1 | -8.37% |
| CCc1nnc(C2Cc3ccccc3CN2Cc2nc(C3CC3)no2)o1 (configuration not stated) | -8.03% |
| CCC(=O)N1CCN(C(=O)Nc2cccc(F)c2)[C@H]2CS(=O)(=O)C[C@H]21 | -46.8% |
| CCn1nccc1CNC(=O)C1CC1 | -12.2% |
| O=C(c1cccc(S(=O)(=O)NCCCc2ncc[nH]2)c1)N1CCOCC1 | -11.4% |
| O=C(Cc1ccc2c(c1)OCO2)N1CCCN(c2ccccc2)CC1 | -2.84% |
| CC(c1ccc2c(c1)OCO2)n1cc2nc(N(C)C)[nH]cc-2c1=O (configuration not stated) | -2.72% |
| FC(F)(F)Cc1noc(CN2CCCC2c2noc(C3CC3)n2)n1 (configuration not stated) | -2.7% |
| Cc1ncncc1-c1ccnc(N)n1 | -7.22% |
| O=C1NC2(CCN(C(=O)c3ccc(Cl)cc3)CC2)CC1c1ccccc1 (configuration not stated) | -12.2% |
| Cc1noc([C@]23COC[C@H]2CN(C(=O)CN(C)C)C3)n1 | -104% |
| COc1c(NC(=O)N(C)CCOc2ccccc2)c(C)nn1C | 19.2% |
| CN(C)C(=O)NCc1cc2n(n1)CCN(CC1[C@H]3CNC[C@@H]13)C2 (some centres not stated) | -27.7% |
| N#Cc1cccc(Cl)c1NCCc1n[nH]c(=O)[nH]1 | 60.1% |
| Cc1ccc(CN2Cc3cnn(C)c3C(COCC3CC3)C2)o1 (configuration not stated) | -78.5% |
| CC(NC(=O)Cn1cccn1)c1ccc2c(c1)OCCCO2 (configuration not stated) | -2.55% |
| Cn1ccc(C(=O)NCCOc2ccc3c(c2)OCO3)cc1=O | 5.97% |
| O=C(c1ccc(Cl)cc1F)N1CCC(Cn2cc(CO)nn2)CC1 | -1.36% |
| O=C(NCc1ccccc1)N1CCc2ncnc(NC3CC3)c2CC1 | -100% |
| CC(=O)N1CCC(c2nccnc2-c2ccc(C(=O)O)cc2)CC1 | 11.1% |
| CCNC(=O)N1CC(c2nc(Cc3ccccc3)no2)C1 | -2.98% |

| Structure (SMILES) | cytotoxicity at 10 µM |
| --- | --- |
| CCc1noc(CNc2ccc(F)cc2OCC2CC2)n1 | -7.21% |
| CN1CCc2cc(C(=O)N(C)C)c(NCC3CC3)nc2CC1 | 7.8% |
| Cc1cc(C(=O)NCCC(C)C)ccc1NS(C)(=O)=O | 7.04% |
| CNC(=O)c1ccc(C2CN(C(=O)c3coc(C)n3)CCO2)nc1 (configuration not stated) | -7.69% |
| CC(=O)N[C@@H]1CN(C(=O)c2cc(C)oc2C)C[C@H]1c1ccc(C)o1 | -10.6% |
| Cn1cc(-c2cnc(-c3ccnn3C)nc2)cc1C(=O)N1CCCC1 | 4.55% |
| CN(C)C(=O)c1nnc2ccc(N3CCOCC3)cc2n1 | 6.47% |
| CN1CCN(c2ccc(NC(=O)c3cccs3)c(C(F)(F)F)c2)CC1 | 3.94% |
| O=C(c1ccc(C(F)(F)F)nc1)N1CCCC(n2cncn2)C1 (configuration not stated) | -10.6% |
| c1cnc(-c2nc(CN3CCCC3Cn3cncn3)cs2)nc1 (configuration not stated) | -9.77% |
| Cc1nc(CN2C(=O)C[C@@H]3[C@@H]2CCN3S(=O)(=O)C2CC2)cs1 | -124% |
| N[C@H]1CN(C(=O)CCC(F)(F)F)C[C@@H]1c1ccccc1 | 6.95% |
| N#Cc1ncn(CCC(=O)Nc2c(Cl)cccc2Cl)n1 | -11.4% |
| Cc1cn2c(n1)CCC(NC(=O)c1csc(C(C)C)n1)C2 (configuration not stated) | -16.4% |
| CCS(=O)(=O)CC(=O)NC(C)c1ccc(OCCC(C)C)cc1 (configuration not stated) | 5.61% |
| O=C(c1cnc(-c2ccco2)s1)N1CCCCC1Cn1cccn1 (configuration not stated) | -5.83% |
| CCS(=O)(=O)CCNC(=O)NC(C)c1cc(C)sc1C (configuration not stated) | -3.4% |
| Cc1nnc(NC(=O)NC(C)Cn2cccn2)s1 (configuration not stated) | 6.62% |
| NC(=O)C1CCN(C(=O)NCc2ccc3c(c2)OCCO3)CC1 | -8.14% |
| Cc1cc(C(=O)N(C)CC(F)(F)C(F)(F)F)ccc1-n1cncn1 | 1.64% |
| CN(Cc1ccco1)C1CCC12CCN(C(=O)c1ccnnc1)CC2 (configuration not stated) | 0.081% |

| Structure (SMILES) | cytotoxicity at 10 µM |
| --- | --- |
| CN(C)CCNc1cc(-c2ncccc2O)c2cc[nH]c2n1 | 7.28% |
| CCc1nc(C)cc(NC(C)C(=O)Nc2cc(F)ccc2C)n1 (configuration not stated) | -4.44% |
| CCc1nnc(CN(C)c2nc(C3CCCC3)nc3c2cnn3C)o1 | -11.3% |
| CC(NC(=O)NC1CCN(CC2CCCC2)CC1)c1nccs1 (configuration not stated) | 3.2% |
| Cc1cc(C2CCCN(C(=O)c3c(C)nn4cccnc34)C2)n[nH]1 (configuration not stated) | -0.457% |
| CCC(CC)C(CNC(=O)Nc1ccc(OC)cc1)N1CCOCC1 (configuration not stated) | -2.86% |
| Cc1cccc(OCC2CCCN(C(=O)CCn3ccccc3=O)C2)c1 (configuration not stated) | -0.987% |
| Cc1noc(C)c1CS(=O)(=O)C(C)C(=O)N(C)c1ccccc1 (configuration not stated) | -1.58% |
| O=C(NCCCN1CCc2ccccc2C1)c1cccnc1O | -3.49% |
| NC(=O)C1CN(Cc2c(O)ccc3oc4c(c23)CCCC4)CCO1 (configuration not stated) | 4.48% |
| CS(=O)(=O)NCc1cn2c(n1)CN(Cc1ccoc1)CC2 | 7.92% |
| O=C(CCNC(=O)c1ccccc1F)NCCNc1cccnc1 | -7.55% |
| COC(=O)[C@H]1CCCCN1C(=O)c1cccc(-n2cccn2)c1 | -8.29% |
| Nc1nc(CNc2ncnc3c2CCN(Cc2ccoc2)CC3)cs1 | 1.63% |
| COCCN1CCC2(CCN(CC3CC3)CC2)C1=O | 7.55% |
| CCCOC1CCCN(C(=O)c2ccnnc2)C1 (configuration not stated) | -20.6% |
| Cc1ccc(CC(=O)NCC(O)c2cc(Cl)cc(Cl)c2)cn1 (configuration not stated) | -3.69% |
| Cc1cc(NC(=O)Cn2ccc(=O)c3ccccc32)[nH]n1 | -146% |
| COc1cccc(OCC(=O)N2CCOc3ccncc32)c1 | 7.68% |
